Ins promoter up – MIN6 insulin promoter up-regulation; MIN6 insulin promoter-GFP reporter, high-content imaging; active compounds read high; z-score at 5 µM; actives 0.3% (n = 190,000);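 active means z-score above 3 at 5 µM with at least 500 cells counted in the well; inconclusive means wells under 500 cells, flagged as cytotoxic or low count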
beta cell repl – MIN6 beta-cell proliferation induction | proliferation, % at 10 µM | MIN6 cells proliferation, ATPlite luminescence, 48 h; cells starved in 0.2% serum; 100% = growth in 10% serum | actives 0.29% (n = 330,000) | AID 2380;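 active means compounds whose signal lies at least 3.5 SD above the mean of all wells on their plate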
SR-BI uptake up – SR-BI HDL lipid transfer activation | CHO ldlA[mSR-BI] cells, DiI-HDL uptake fluorescence, 3 h; 100 = double the neutral-control signal | activation, % at 12.5 µM | actives 0.096% (n = 320,000);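 active means mean replicate activation of at least 60% and every replicate at or above 60%; inconclusive means mean or all-replicate condition met, but not both; inactive means mean below 60% and not all replicates reaching 60%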
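Material: SR-BI-overexpressing, LDLR-lacking CHO cells; schedule: compound exposure 3 h, 37 °C; reagent: DiI-labelled HDL at 10 µg/mL final; technique: bottom-read fluorescence, 550/595 nm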
HTR2A ag – mouse HTR2A agonism via beta-arrestin recruitment | P35363 | CHO-K1 mHTR2A beta-arrestin complementation, luminescence; percent of 30 µM serotonin response | activation, % at 7.6 µM | actives 0.66% (n = 360,000);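 active means activation above a run cutoff, the mean activation of all tested compounds plus 3 SD, cut at about 14% in these data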
Calb FLC – affects C. albicans growth with fluconazole | C. albicans CaCi-2 + fluconazole, Alamar Blue growth, 48 h | actives 0.57% (n = 300,000) | growth inhibition, % (no concentration beside the values);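 active means growth inhibition above about 58% in most replicates, limit read from the data, passing the limit was not always enough; inconclusive means exactly half the replicates above a set limit; inactive means most replicates below a set limit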;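 further: all wells also contain fluconazole at 8 µg/ml as a sub-toxic cotreatment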
SR-BI HDL uptake – mouse SR-BI HDL lipid transfer inhibition. actives 0.96% (n = 320,000). inhibition, % at 12.5 µM. Q61009. AID 488896. ldlA[mSR-BI] CHO cells, DiI-HDL uptake fluorescence, 3 h;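 active means mean replicate inhibition of at least 70% and a set share of replicates each scoring 70 or more; inconclusive means meets just one of the two criteria; inactive means fails both criteria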
Target sequence (Q61009 whole entry, looked up): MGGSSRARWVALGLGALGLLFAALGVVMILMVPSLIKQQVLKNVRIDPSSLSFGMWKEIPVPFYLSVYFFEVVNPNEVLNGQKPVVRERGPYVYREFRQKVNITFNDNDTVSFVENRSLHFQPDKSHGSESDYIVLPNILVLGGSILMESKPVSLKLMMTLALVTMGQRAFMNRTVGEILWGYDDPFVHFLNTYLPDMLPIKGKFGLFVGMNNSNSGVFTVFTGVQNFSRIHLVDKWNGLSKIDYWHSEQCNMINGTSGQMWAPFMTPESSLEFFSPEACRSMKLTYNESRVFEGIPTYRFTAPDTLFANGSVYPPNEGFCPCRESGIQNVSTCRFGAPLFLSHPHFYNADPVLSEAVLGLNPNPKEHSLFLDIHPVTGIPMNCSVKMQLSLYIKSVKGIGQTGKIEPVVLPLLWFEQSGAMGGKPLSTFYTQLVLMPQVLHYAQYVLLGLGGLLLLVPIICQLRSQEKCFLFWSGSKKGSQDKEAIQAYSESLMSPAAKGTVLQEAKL
Of the large screens only hits and unclear results are named; the others gave an inactive call. Only some compounds are listed: those with a hit (about 2.4% of all), similar ones and a draw of the others.

O=C(N/N=C/c1ccc(Cl)cc1Cl)Nc1ccccc1	Calb FLC 117
CCC(C)Sc1cc(-c2nc3cc(C)ccn3c2NC2CCCCC2)ccc1OC (configuration not stated)	none (no result: Ins promoter up, Calb FLC)
CCC(C)(C(=O)NC1CCCC1)N(Cc1ccco1)C(=O)c1ccccn1 (configuration not stated)	none
C=CCCC(=O)Nc1nc(C)c(-c2csc(Nc3cccc(OC)c3)n2)s1	SR-BI HDL uptake 87
COc1ccc2nc(SCC(=O)NC3CCCC3)c(C)cc2c1	none (no result: Ins promoter up)
Cc1ccc(-n2c3c(c(=O)[nH]c2=O)C(NS(=O)(=O)c2ccc(C)cc2)(C(F)(F)F)C(=O)N3)cc1 (configuration not stated)	none
O=c1cc(CN2CCN(Cc3ccccc3)CC2)c2ccc(O)c(O)c2o1	Calb FLC 88 (no result: Ins promoter up)
O=C(NCC(=O)N1CCc2ccccc2C1)c1ccccc1Cl	none (no result: Ins promoter up, beta cell repl)
CC(=O)c1sc(N/N=C\c2c(O)ccc3ccccc23)nc1C	SR-BI HDL uptake 97 (no result: Ins promoter up)
COc1cccc(OC)c1OCCN(C)C	Ins promoter up 4
Cc1ccc(NC(=S)Nn2cnnc2)c(C)c1	Calb FLC 82 (no result: Ins promoter up)
CCC(=O)Nc1ccc(C(=O)OCC(=O)c2ccc(C)c([N+](=O)[O-])c2)cc1	Ins promoter up 3.4, Calb FLC inconclusive
COc1cc2[nH]c(C(=O)Nc3ccc4c(c3)OCCO4)cc2c(OC)c1OC	SR-BI HDL uptake 86 (no result: Ins promoter up)
N#Cc1c(C(F)(F)F)cc(-c2ccccc2)nc1SCC(=O)Nc1sc2c(c1C#N)CCC2	SR-BI HDL uptake 106
CCC(C)Sc1cc(-c2nc3ccccn3c2NC2CCCCC2)ccc1OC (configuration not stated)	SR-BI uptake up 66 (no result: Ins promoter up)
CCOc1cc(C)c(S(=O)(=O)Nc2ccc3cn[nH]c3c2)cc1C	Ins promoter up 4.2
CCc1nnc(NC(=O)c2ccc(S(=O)(=O)N3CCc4ccccc4C3)cc2)s1	none
COc1ccccc1Nc1nc(-c2sc(NC(=O)CC(C)C)nc2C)cs1	none
O=[N+]([O-])c1ccc(CN2CCN(c3ncccn3)CC2)cc1	none (no result: Ins promoter up)
Cc1nc2sc(C(c3cccc(F)c3)N3CCCCC3)c(O)n2n1 (configuration not stated)	none
COc1cc(OC)cc(C2=Cc3ccccc3C(CC(=O)c3ccco3)N2c2ccc(-c3ccc(C(N)=O)cc3)cc2)c1 (configuration not stated)	none (no result: Ins promoter up, beta cell repl, SR-BI uptake up, Calb FLC, SR-BI HDL uptake)
COC(=O)C1CN(Cc2ccccc2)C(=O)C1=O (configuration not stated)	none (no result: Ins promoter up, beta cell repl, Calb FLC)
Cc1ccc(C)c(NC(=O)CCc2c(C)nn(-c3ccc(N4CCCCC4)nn3)c2C)c1	SR-BI HDL uptake 83.0 (no result: Ins promoter up)
COc1ccc([C@H]2CC(=O)C=C(c3cccc4c3Oc3ccccc3S4)C2)cc1OC	SR-BI HDL uptake 80 (no result: Ins promoter up, Calb FLC)
COc1ccc(C(=O)Oc2c(CN3CCOCC3)cc(Cl)c3cccnc23)cc1	Calb FLC 88 (no result: Ins promoter up)
COc1ccc(C(=O)Nc2cccc(C(C)=O)c2)cc1OC	none
c1ccc(CNc2cccnc2)cc1	none (no result: Ins promoter up, beta cell repl, SR-BI uptake up, Calb FLC, SR-BI HDL uptake)
CC1=C(C(=O)Nc2ccccc2C(=O)N2CCN(c3ccccc3)CC2)SCCO1	none (no result: Ins promoter up, beta cell repl, SR-BI uptake up, Calb FLC, SR-BI HDL uptake)
COc1ccc(NC(=O)C/C(C)=N/NC(=O)c2ccccn2)c(OC)c1	none (no result: Ins promoter up)
CCCc1cnc(N2CCN(C(=O)c3ccc(F)cc3)CC2)nc1	none (no result: Ins promoter up)
S=c1[nH]nc(C2CCCCC2)n1/N=C/c1ccc(Br)s1	Calb FLC 90
O=C(O)c1cc([N+](=O)[O-])cc2ccccc12	SR-BI uptake up 90 (no result: Ins promoter up, beta cell repl, Calb FLC)
CCC(=O)NC(c1cccs1)c1ccc2cccnc2c1O (configuration not stated)	Calb FLC 101
CCCn1c(N)c(C(=O)COC(=O)c2c(C)noc2C)c(=O)n(C)c1=O	Calb FLC 100
CC1CC(C)CN(C(=O)C(Cc2ccccc2)NC(=O)c2ccccc2)C1 (configuration not stated)	none (no result: Ins promoter up)
CCCCCCCCCC[N+](C)(C)CC/C=C1/c2ccccc2Sc2ccc(Cl)cc21	Calb FLC inconclusive (no result: Ins promoter up)
CNC(=S)N1N=C(c2ccccc2)CC1c1ccccc1Cl (configuration not stated)	Calb FLC 65
COc1ccc(CCNC(=O)c2cc([N+](=O)[O-])cc([N+](=O)[O-])c2)cc1OC	SR-BI HDL uptake 73 (no result: Ins promoter up, beta cell repl)
Cc1cc(/C=N/NC(=O)c2cccc([N+](=O)[O-])c2)c(C)n1-c1ccccc1	Calb FLC inconclusive, SR-BI HDL uptake 80
COc1cc(-c2nc(-c3ccccc3)c(-c3ccc(F)cc3)[nH]2)cc2c1OCO2	SR-BI HDL uptake 85
COc1ccc(-c2[nH]c(-c3ccc(Cl)cc3)nc2SCC(=O)Nc2nccs2)cc1	SR-BI HDL uptake 83
Cc1ccc([C@@H]2C[C@H]3[C@@H](CN2S(=O)(=O)c2ccc(Cl)cc2)C(=O)C[C@@H](c2ccc(C)cc2)N3S(=O)(=O)c2ccc(Cl)cc2)cc1	none (no result: Ins promoter up, beta cell repl, SR-BI uptake up, Calb FLC, SR-BI HDL uptake)
COc1ccc(-c2csc(NC(=S)NC(=O)/C=C/c3ccc(C(C)C)cc3)n2)cc1OC	SR-BI HDL uptake 75 (no result: Ins promoter up)
CCCC(=O)NC(c1cccs1)c1cc(Cl)c2cccnc2c1O (configuration not stated)	Calb FLC 86
CCOC(=O)c1nc2c(ccc3ccccc32)cc1C	none (no result: SR-BI uptake up, SR-BI HDL uptake)
COc1cc([N+](=O)[O-])cc(/C=N/NC(=O)c2ccc(C)nc2)c1O	none
CS/C(=N\S(=O)(=O)c1ccc(N)cc1)NS(=O)(=O)c1cccs1	none
Oc1ccc(N=Nc2ccccc2C(F)(F)F)c2cccnc12	Calb FLC 98 (no result: Ins promoter up)
CS/C(=N\S(=O)(=O)c1cccs1)Nc1ccc(Br)cc1F	Calb FLC 101
O=C(NCC[C@H]1CC[C@H](NS(=O)(=O)c2ccccc2F)[C@@H](CO)O1)c1ccc(F)cc1	none (no result: Ins promoter up, beta cell repl, SR-BI uptake up, Calb FLC, SR-BI HDL uptake)
COc1ccc(C2C(C#N)=C(N)Oc3c2ccc2cccnc32)cc1OC (configuration not stated)	Calb FLC 93
COc1cc2c(cc1NC(=O)Nc1cccc(C)c1)oc1ccccc12	SR-BI HDL uptake 87.1
CC1CCCN(S(=O)(=O)c2cccc(C(=O)NCCCN3CCCC3=O)c2)C1 (configuration not stated)	none (no result: Ins promoter up, beta cell repl, SR-BI uptake up, Calb FLC, SR-BI HDL uptake)
Nc1ccn([C@@H]2O[C@H](C(=O)N[C@H](CO)Cc3ccccc3)[C@@H](O)[C@H]2O)c(=O)n1	none (no result: Ins promoter up, beta cell repl, SR-BI uptake up, Calb FLC, SR-BI HDL uptake)
COc1ccc(OC)c(NC(=O)c2cc(-c3cc(C)ccc3O)n[nH]2)c1	SR-BI HDL uptake 76 (no result: Ins promoter up)
O=C(O)COc1ccccc1/C=N/NC(=O)C(O)c1ccccc1 (configuration not stated)	none (no result: Ins promoter up, SR-BI uptake up, SR-BI HDL uptake)
CCCCC(=O)NC(=S)Nc1cccc(NC(=O)c2ccco2)c1	Calb FLC 89
Cc1ccc(/C=N\NC(=O)COc2ccc(C)cc2[N+](=O)[O-])cc1	none
O=C(Oc1c(Cl)cc(Cl)c2cccnc12)c1cccs1	Calb FLC 108 (no result: Ins promoter up)
CCN(C[C@H]1N[C@@](C)(C(=O)OC)[C@H]2C(=O)N(Cc3ccccc3)C(=O)[C@@H]12)C(=O)c1ccc(C)cc1	none (no result: Ins promoter up, Calb FLC)

Screening data from PubChem.
